E-selectin induc: induces E-selectin expression in human endothelial cells. hit rate 0.37% among 260,000. AID 686992. P16581. HUVEC E-selectin immunofluorescence imaging; normalized: neutral wells 0, TNF-alpha wells 100. activation, % at 7.58 µM;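 active means mean E-selectin-positive cell signal at least 10% of the positive control, reached in at least 60% of replicates, without over 20% cell loss; inconclusive means no rule given, readout overlaps actives, possibly toxicity-flagged; inactive means the rest, including those meeting only one limit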
Target sequence (P16581 whole entry, looked up): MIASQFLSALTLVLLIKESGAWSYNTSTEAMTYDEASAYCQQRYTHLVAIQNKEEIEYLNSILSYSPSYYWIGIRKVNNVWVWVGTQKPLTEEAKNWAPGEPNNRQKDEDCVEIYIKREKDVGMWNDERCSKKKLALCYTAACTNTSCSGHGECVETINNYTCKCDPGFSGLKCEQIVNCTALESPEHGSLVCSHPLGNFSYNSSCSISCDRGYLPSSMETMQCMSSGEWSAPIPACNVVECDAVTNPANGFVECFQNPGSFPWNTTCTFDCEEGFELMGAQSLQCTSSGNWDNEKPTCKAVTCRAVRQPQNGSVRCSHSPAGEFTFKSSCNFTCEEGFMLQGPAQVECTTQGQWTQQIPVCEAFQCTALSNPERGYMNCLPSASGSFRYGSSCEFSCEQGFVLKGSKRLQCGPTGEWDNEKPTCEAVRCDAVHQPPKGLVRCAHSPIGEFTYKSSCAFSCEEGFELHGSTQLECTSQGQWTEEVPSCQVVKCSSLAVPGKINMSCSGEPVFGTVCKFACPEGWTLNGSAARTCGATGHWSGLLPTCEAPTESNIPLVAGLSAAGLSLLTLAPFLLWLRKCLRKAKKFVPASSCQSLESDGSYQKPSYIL
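System: HUVEC, human umbilical vein endothelial cells; quantity: 3,000 cells/well; buffer or medium: EGM-2 medium, gelatin-coated wells; dosing: single-point compound dose; detection: immunofluorescence imaging; evaluation: % PE-positive cells; benchmarks: TNF-alpha, DMSO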
DENV2 CPE: protects cells from dengue virus 2 cytopathic effect | DENV2-infected cells, cytopathic effect rescue, plate reader | CPE inhibition, % at 9.99 µM | hit rate 1.7% among 350,000; in the data active means CPE inhibition above about 20%, passing the limit was not always enough; inconclusive means no clear call, values can overlap the other calls; tested in BHK-21 cells;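 further: 0% = median of neutral control wells and 100% = median of positive control wells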
SIRT5 inh: blocks human SIRT5 desuccinylation of peptide. Q9NXA8. Purified SirT5, succinyl-peptide AMC, trypsin-coupled fluorescence. inhibition, % at 15 µM. hit rate 1.1% among 330,000; in the data active means inhibition above about 15%; inconclusive means no clear call, values can overlap the other calls
* = called active by the depositor. Only some compounds are listed: those with a hit (about 2.9% of all), similar ones and a draw of the others.

Screening CC(C)NC(=O)Nc1ccc2c(c1)C(=O)N([C@@H](C)CO)C[C@H](C)[C@H](CN(C)C(=O)NC(C)C)OCCCC[C@@H](C)O2 returned DENV2 CPE -4.1 and SIRT5 inh 24.3*.
For COc1ccc2c3c([nH]c2c1)[C@@H](CO)N(Cc1cccc(F)c1)CC31CN(C(C)=O)C1 the results were E-selectin induc -0.4, DENV2 CPE 5.8 and SIRT5 inh -2.4.
Screening COc1ccc([C@H]2CC(=O)C[C@@H](CCn3cc(-c4ccccc4)nn3)O2)cc1 returned E-selectin induc 1.4 and DENV2 CPE 18.2.
O=C(O)c1cc(N2N=C(C(F)(F)F)/C(=C/C=C/c3ccco3)C2=O)ccc1Cl was read as SIRT5 inh 63.0*.
For C[C@@H]1CCCCO[C@@H](CN(C)Cc2ccc(Cl)c(Cl)c2)[C@H](C)CN([C@@H](C)CO)C(=O)c2cc(NC(=O)Nc3ccccc3)ccc2O1 the results were DENV2 CPE 32.5* and SIRT5 inh -1.1.
Screening C[C@H](CO)N1C[C@H](C)[C@@H](CN(C)C(=O)c2ccccc2)Oc2ncc(Br)cc2C1=O returned E-selectin induc 0.8, DENV2 CPE -3.9 and SIRT5 inh -1.3.
`COc1ccc2c3c([nH]c2c1)[C@@H](CO)N(C(=O)c1ccccn1)CC31CCN(C(=O)C2CCCC2)CC1` gave E-selectin induc 0.1, DENV2 CPE 23.5* and SIRT5 inh 1.6.
For CCOC(=O)CCCCCC(=O)Nc1ccc2c(c1)CC(=O)N([C@@H](C)CO)C[C@H](C)[C@@H](CN(C)C(=O)Nc1ccc3c(c1)OCO3)O2 the results were E-selectin induc 0.2, DENV2 CPE 45.9* and SIRT5 inh -1.1.
O=S(=O)(c1ccc(F)cc1)N1CCCCN2[C@H](C1)[C@@H](c1ccc(-c3ccccc3F)cc1)[C@@H]2CO was read as DENV2 CPE 2.1 and SIRT5 inh 13.6.
`C[C@@H]1CN([C@@H](C)CO)C(=O)c2cc(NC(=O)Cc3ccccc3)ccc2O[C@@H]1CN(C)S(=O)(=O)c1ccc(Cl)cc1` gave E-selectin induc -13.8, DENV2 CPE -1.9 and SIRT5 inh 11.7.
O=C(Nc1ccc(Cl)cn1)c1ccc(Br)c(S(=O)(=O)N2CCCCC2)c1 was read as DENV2 CPE -4.8.
For COC(=O)c1cc(C#N)c(OC)nc1C the results were DENV2 CPE -11.5 and SIRT5 inh -1.4.
For CC(C)c1cn(CC[C@H]2CC[C@H](NC(=O)C3CC3)[C@@H](CO)O2)nn1 the results were E-selectin induc -0.4, DENV2 CPE 7.3 and SIRT5 inh 0.6.
CC(=O)OCC1(C)CN(c2ccccc2)N(C(=O)c2ccc(C(C)(C)C)cc2)C1=O (centres undefined) was read as DENV2 CPE 4.8 and SIRT5 inh -0.8.
Screening C[C@H]1CN([C@@H](C)CO)C(=O)c2cccc(NS(=O)(=O)c3ccccc3)c2O[C@@H]1CN(C)Cc1ccc(C(=O)O)cc1 returned E-selectin induc 0.2, DENV2 CPE 30.9* and SIRT5 inh -2.9.
Cc1ccc(C(=O)n2nc(-n3cccc3)c3c(C)cc(C)nc32)cc1 was read as DENV2 CPE 1.4 and SIRT5 inh 26.0*.
Screening C[C@@H]1CN([C@H](C)CO)C(=O)c2cccc(NC(=O)Nc3cccc4ccccc34)c2O[C@@H]1CN(C)S(=O)(=O)c1ccccc1 returned E-selectin induc 0.5, DENV2 CPE -10.2 and SIRT5 inh 2.8.
Screening O=C(CSc1nc2c(oc3ccccc32)c(=O)n1CC1CCCO1)NCc1ccc(F)cc1 (centres undefined) returned E-selectin induc 0.1, DENV2 CPE -2.4 and SIRT5 inh -1.7.
`Cc1ccc2c(c1)N(CC(=O)NCCCN1CCOCC1)C(=O)c1cccnc1O2` gave E-selectin induc 0.2 and DENV2 CPE -3.7.
For CCCC(=O)Nc1ccc2c(c1)C(=O)N(C)C[C@@H](OC)[C@H](C)CN(Cc1ccccc1F)[C@H](C)CO2 the results were E-selectin induc -0.1, DENV2 CPE -5.7 and SIRT5 inh -7.1.
For COCCNC(=O)c1ccc(S(=O)(=O)N2CCCc3ccccc32)cc1 the results were E-selectin induc 14.3, DENV2 CPE -4.7 and SIRT5 inh -0.8.
CC(=O)Oc1cccc(C2=CC(=O)CC(C)(C)C2=O)c1 was read as E-selectin induc 2.6, DENV2 CPE 21.6* and SIRT5 inh -0.9.
For Cc1ccc(C)c(S(=O)(=O)N2CCN(C(=O)CCNS(=O)(=O)c3ccc(C)c(C)c3)CC2)c1 the results were E-selectin induc -0.1, DENV2 CPE -7.7 and SIRT5 inh -1.1.
`COc1ccc(NC(=O)Nc2ccccc2SC)cc1OC` gave DENV2 CPE 5.5 and SIRT5 inh -2.1.
For C[C@@H]1CN([C@H](C)CO)C(=O)CCCn2cc(nn2)CO[C@H]1CN(C)C(=O)Oc1ccccc1 the results were E-selectin induc 0.2, DENV2 CPE 15.5 and SIRT5 inh -3.2.
`CCn1c(=N)n(CC(O)COc2ccc(C)cc2)c2ccccc21` (centres undefined) gave E-selectin induc -0.1, DENV2 CPE 1.7 and SIRT5 inh -2.2.
Screening CCOC(=O)C1CCCN(c2nc3c(C)cccn3c(=O)c2/C=C(\C#N)C(=O)NCc2ccco2)C1 (centres undefined) returned DENV2 CPE -5.1 and SIRT5 inh -0.3.
For Cc1cc2ccccc2n1CCNC(=O)Cc1ccccc1 the results were E-selectin induc 2.9, DENV2 CPE 1.5 and SIRT5 inh -3.6.
COc1ccccc1-c1ccc2c(c1)O[C@H](CN(C)C)[C@H](C)CN([C@@H](C)CO)S2(=O)=O was read as E-selectin induc -0.6, DENV2 CPE 15.2 and SIRT5 inh -9.5.
For CCC1=C(OC(=O)N(CC)CC)N2C(=O)OC(=NCC3CC3)[C@]2(C)[C@H]2C1=CC[C@H]1C(=O)NC(=O)[C@H]12 the results were E-selectin induc -0.1 and DENV2 CPE 46.4*.
For NC(=O)c1ccc(-c2c(-c3ccccc3)sc3ccccc23)cc1 the results were E-selectin induc 0.1, DENV2 CPE 8.2 and SIRT5 inh 29.3*.
For C[C@H](CO)N1C[C@H](C)[C@H](CN(C)Cc2ccc(C(=O)O)cc2)Oc2ccc(NC(=O)Nc3cccc4ccccc34)cc2CC1=O the results were E-selectin induc 0.2, DENV2 CPE 4.7 and SIRT5 inh -0.6.
For CCCN1CCC(NC(=O)Nc2ccc(Br)cc2)CC1 the results were E-selectin induc 0.2, DENV2 CPE -3.5 and SIRT5 inh -5.6.
O=C(NCC[C@H]1CC[C@H](NC(=O)c2cnccn2)[C@H](CO)O1)Nc1ccc(F)cc1 was read as E-selectin induc -0.1, DENV2 CPE -1.2 and SIRT5 inh -4.4.
For CC(C)C(=O)Nc1nnc(S(=O)(=O)N2CCc3ccccc32)s1 the results were E-selectin induc 0.8, DENV2 CPE 106.6* and SIRT5 inh -2.5.
Screening COc1cccc(-c2cccc(-c3nc(C(=O)NCC(F)(F)F)cc4c3[C@H](CCO)N([S@@](=O)C(C)(C)C)C4)c2)c1 returned E-selectin induc 0.8, DENV2 CPE 4.2 and SIRT5 inh 1.4.
For CC1CCCN(C(=O)Nc2ccc(Br)cc2Cl)C1 (centres undefined) the results were E-selectin induc 0.1, DENV2 CPE -4.2 and SIRT5 inh 3.2.
For O=C(/C=C/c1cccc(Cl)c1)NNC(=O)c1ccncc1 the results were DENV2 CPE 5.6 and SIRT5 inh -1.7.
Screening CC(=O)c1ccc(Nc2nc(C(C)N)cs2)cc1 (centres undefined) returned E-selectin induc 0.2 and DENV2 CPE 11.0.

Bioassay records as filed in PubChem BioAssay.
